TCR-CD3 inh = human TCR-CD3 binding inhibition. AID 651800. inhibition, % at 9.4 µM. hit rate 0.37% among 360,000. TAMRA-labeled TCR probe fluorescence, biochemical; in the data active = inhibition above about 19%;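 note: recombinant mutant TCR 2C K166C tagged with TAMRA read by polarization; 0% = receptor in buffer alone and 100% = receptor with positive control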
PRMT1 inh = blocks human protein arginine methyltransferase 1; Q99873; recombinant PRMT1, activity-based probe fluorescence polarization; inhibition, % at 2.79 µM; hit rate 1.3% among 370,000; AID 652257;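 active = inhibition above about 21% made by adding two undisclosed values, limit read from the data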
rCAG RNA binder = molecules binding r(CAG) RNA repeats; r(CAG) RNA repeat, TO-PRO-1 dye displacement fluorescence; inhibition, % at 3 µM; hit rate 1.3% among 370,000; AID 651821;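 active = inhibition above the plate cutoff, the mean of all test compounds on that plate plus 3 SD, cut at about 35% in these data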;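 note: 0% = DMSO alone and 100% = 100 µM mitoxantrone as full dye displacement; higher means more dye released from RNA so lower well fluorescence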
SIAE primary = blocks human sialic acid acetylesterase; SIAE FP-Rh probe binding, fluorescence polarization; inhibition, % at 9.66 µM; hit rate 0.69% among 370,000; AID 1053197;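 active = inhibition above a cutoff: mean of compounds within the control limits plus 3 SD of those, cut at about 17% in these data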;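 note: 0% = plate median of compound wells and 100% = probe without SIAE protein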
Target sequence (Q9HAT2 whole entry, looked up): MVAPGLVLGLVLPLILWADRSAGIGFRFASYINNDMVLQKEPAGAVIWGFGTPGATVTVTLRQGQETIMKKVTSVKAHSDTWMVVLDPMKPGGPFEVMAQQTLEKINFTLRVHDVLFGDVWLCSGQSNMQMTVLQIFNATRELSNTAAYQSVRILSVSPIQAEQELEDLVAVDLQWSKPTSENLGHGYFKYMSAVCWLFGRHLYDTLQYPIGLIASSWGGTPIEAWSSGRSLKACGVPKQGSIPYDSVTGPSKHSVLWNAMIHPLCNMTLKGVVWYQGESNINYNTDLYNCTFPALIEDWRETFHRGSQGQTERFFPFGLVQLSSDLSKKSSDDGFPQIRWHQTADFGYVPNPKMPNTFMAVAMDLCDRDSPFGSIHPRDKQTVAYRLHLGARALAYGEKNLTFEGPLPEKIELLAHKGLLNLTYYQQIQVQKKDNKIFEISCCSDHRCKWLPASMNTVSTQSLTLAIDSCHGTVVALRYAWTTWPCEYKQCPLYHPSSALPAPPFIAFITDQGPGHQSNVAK
HTRA1 inh = HTRA1 (human) protease inhibition; inhibition, % at 5.96 µM; recombinant HTRA1, FP-rhodamine activity-based probe, fluorescence polarization; Q92743; AID 504803; hit rate 0.5% among 340,000; in the data active = inhibition above about 36%;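 note: 0% = enzyme with DMSO and 100% = wells lacking enzyme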
mABHD4 FP = ABHD4 (mouse) inhibition, primary FP screen; Q8VD66; purified mABHD4, FP-Rh probe fluorescence polarization; inhibition, % at 8.92 µM; hit rate 0.54% among 370,000; AID 720543;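 active = inhibition exceeding the mean over every tested compound plus 3 SD, cut at about 30% in these data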;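 note: 0% = plate median of compound wells and 100% = S159A mutant with DMSO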
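Assay system: mABHD4 protein; medium: HEPES pH 7.0, NaCl, Pluronic buffer; dosing: 8.92 µM, single dose; schedule: 45 min + 60 min at 25 °C; signal: FP readout, ex 525 nm / em 598 nm; read-out: normalized percent inhibition of probe labeling; repeats: single replicate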
rCAG bind conf = r(CAG) RNA repeat binding, confirmation | shares compounds with rCAG RNA binder | TO-PRO-1 dye displacement fluorescence | inhibition, % at 3 µM | hit rate 70% among 4,300 | AID 652065;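 active = inhibition above a per-plate cutoff, the mean inhibition of sample wells plus 3 SD, cut at about 35% in these data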;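 note: loss of TO-PRO-1 fluorescence as compound displaces dye from 1x1 AA loop RNA; 0% = DMSO only wells and 100% = 100 µM mitoxantrone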
DNA CAG counter = counter-screen for rCAG RNA binders: DNA CAG dye complex inhibitors; hit rate 94% among 4,300; d(CAG) DNA oligo TO-PRO-1 dye displacement, fluorescence; shares compounds with rCAG RNA binder; inhibition, % at 3 µM; AID 652068;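 active = inhibition above its plate's cutoff, the mean test-well inhibition plus 3 SD, cut at about 4.8% in these data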;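 note: 0% = DNA dye mix with DMSO and 100% = 100 µM mitoxantrone; hits displace the dye from DNA and so lower well fluorescence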
dCAG dye DR = disrupts DNA CAG TO-PRO-1 complex in dose response. shares compounds with rCAG RNA binder. DNA CAG/GTC duplex TO-PRO-1 dye displacement fluorescence. IC50, µM. hit rate 20% among 250. AID 686960; in the data active = IC50 below about 10 µM
* = called active by the depositor. An excerpt weighted towards active compounds, which were near 3.5% of everything screened.

For CCCS(=O)(=O)NC(=O)C1(C)CCCN(C(=O)CSc2ccccc2)C1 (stereo unspecified) the results were TCR-CD3 inh 8, PRMT1 inh 2, rCAG RNA binder 3, SIAE primary -3 and mABHD4 FP 5.
For O=C(Nc1ccc(S(=O)(=O)Nc2nccs2)cc1)c1ccc(N2C(=O)c3ccccc3C2=O)cc1 the results were TCR-CD3 inh -2, PRMT1 inh -2, rCAG RNA binder 45*, SIAE primary -88, HTRA1 inh -47, mABHD4 FP -36, rCAG bind conf 56* and DNA CAG counter 24*.
COC(=O)[C@]12C[C@H](CC(=O)NCc3cccs3)C(=O)N(CCc3ccc(OC)c(OC)c3)C1=C[C@H](C1CCCC1)O[C@@H]2C was read as PRMT1 inh 2, rCAG RNA binder 3, SIAE primary -5 and mABHD4 FP 0.
Screening CC(COc1ccc(F)cc1)CN1CCC(C(O)(c2ccccc2)c2ccccc2)CC1 (stereo unspecified) returned PRMT1 inh -2, rCAG RNA binder 2, SIAE primary -2 and mABHD4 FP 10.
N=C(N)c1ccc(N)cc1 was read as TCR-CD3 inh 3, PRMT1 inh -1, rCAG RNA binder 2, SIAE primary 0, HTRA1 inh 2 and mABHD4 FP -9.
For Cc1cccc(OCCCC(=O)Nc2ccc(S(=O)(=O)Nc3nccs3)cc2)c1C the results were TCR-CD3 inh -8, PRMT1 inh -2, rCAG RNA binder 59*, SIAE primary 2, HTRA1 inh -18, mABHD4 FP -18, rCAG bind conf 49* and DNA CAG counter 17*.
For O=C(Nc1ccc(S(=O)(=O)Nc2ncccn2)cc1)c1ccc(Cl)c([N+](=O)[O-])c1 the results were TCR-CD3 inh -10, PRMT1 inh -3, rCAG RNA binder -1, SIAE primary -7, HTRA1 inh 0 and mABHD4 FP 5.
Screening NNc1ccc(Cl)c(C(=O)O)c1 returned TCR-CD3 inh -2, PRMT1 inh 8, rCAG RNA binder 0, SIAE primary -1, HTRA1 inh 4 and mABHD4 FP -1.
For COCCNc1nc(NCCOC)c2sc(-c3ccccc3)cc2n1 the results were TCR-CD3 inh -9, PRMT1 inh 3, rCAG RNA binder 1, SIAE primary 3 and mABHD4 FP -5.
For COc1ccccc1/C=C/C=N/Nc1cccc(C(=O)O)c1 the results were TCR-CD3 inh -2, PRMT1 inh 4, rCAG RNA binder 36*, SIAE primary 4, HTRA1 inh 6, mABHD4 FP 16, rCAG bind conf 37* and DNA CAG counter 9.3*.
`O=C(c1cc(Cl)ccc1F)N1CCCC(c2nc(-c3cccs3)no2)C1` (stereo unspecified) gave PRMT1 inh 4, rCAG RNA binder 2, SIAE primary 0 and mABHD4 FP -2.
Screening CCCc1cc2c(OC(=O)CC)c(-c3ccc(C(=O)OCC)o3)c(=O)oc2cc1OC returned TCR-CD3 inh -9, PRMT1 inh 5, rCAG RNA binder 38*, SIAE primary -2, HTRA1 inh -6, mABHD4 FP 14, rCAG bind conf 33 and DNA CAG counter 6.8*.
`Oc1ccccc1-c1ccn[nH]1` gave TCR-CD3 inh -3, PRMT1 inh -1, rCAG RNA binder 1, SIAE primary -2, HTRA1 inh 6 and mABHD4 FP 0.
COc1ccccc1NS(=O)(=O)c1ccc(N/N=C/C=C/c2ccccc2[N+](=O)[O-])c([N+](=O)[O-])c1 was read as TCR-CD3 inh 6, PRMT1 inh -2, rCAG RNA binder 6, SIAE primary -3, HTRA1 inh 4 and mABHD4 FP 1.
CSCC[C@H](NC(=O)Cc1c(C)c2cc3c(C)c(C)oc3cc2oc1=O)C(=O)N[C@@H](C(=O)O)c1ccccc1 was read as TCR-CD3 inh 7, PRMT1 inh -2, rCAG RNA binder 40*, SIAE primary 0, mABHD4 FP -1, rCAG bind conf 47* and DNA CAG counter 14*.
Screening N#Cc1c(-c2ccc(Cl)cc2)cc(-c2cccs2)nc1SCC(=O)O returned TCR-CD3 inh 10, PRMT1 inh 7, rCAG RNA binder 66*, SIAE primary -22, HTRA1 inh -53, mABHD4 FP -11, rCAG bind conf 62* and DNA CAG counter 25*.
Screening Clc1ccc(-c2nc3ccc(Br)cn3c2Cc2ccsc2)cc1 returned TCR-CD3 inh 14, PRMT1 inh 4, rCAG RNA binder 43*, SIAE primary 4, mABHD4 FP -7, rCAG bind conf 26 and DNA CAG counter 7.8*.
Cc1ccc(S(=O)(=O)N2[C@@H](c3ccc(Cl)cc3)C(C(=O)O)=CC[C@H]2c2ccc(Cl)c(Cl)c2)cc1 was read as TCR-CD3 inh 9, PRMT1 inh -2, rCAG RNA binder 86*, SIAE primary -13, HTRA1 inh -126, mABHD4 FP -3, rCAG bind conf 86* and DNA CAG counter 59*.
For COc1cc(/C=C/C(=O)O)cc(S(=O)(=O)Nc2cc(C(F)(F)F)ccc2N2CCOCC2)c1OC the results were TCR-CD3 inh 6, PRMT1 inh 10, rCAG RNA binder 41*, SIAE primary 5, HTRA1 inh 3, mABHD4 FP 4, rCAG bind conf 33 and DNA CAG counter 5.8*.
`CCCN1CCS(=O)(=O)N(Cc2cn(Cc3ccc(OC)cc3)nn2)C(C(=O)OC)C1` (stereo unspecified) gave PRMT1 inh -2, rCAG RNA binder 1, SIAE primary 4 and mABHD4 FP -1.
Screening Cc1noc(NS(=O)(=O)c2ccc(NC(=O)/C=C/c3ccc(Br)cc3)cc2)c1C returned TCR-CD3 inh 2, PRMT1 inh 0, rCAG RNA binder 82*, SIAE primary 0, HTRA1 inh -14, mABHD4 FP -7, rCAG bind conf 67* and DNA CAG counter 33*.
CC(C)(C)c1ccc(/C=N/Nc2ccc(C(=O)O)cc2)cc1 was read as TCR-CD3 inh 2, PRMT1 inh 6, rCAG RNA binder 39*, SIAE primary 3, HTRA1 inh -9, mABHD4 FP 3, rCAG bind conf 36* and DNA CAG counter 8.8*.
For COC(=O)[C@]12C[C@H](CC(=O)NCc3cccs3)C(=O)N(Cc3ccccc3)C1=C[C@H](COCc1ccccc1)O[C@@H]2C the results were PRMT1 inh 4, rCAG RNA binder 7, SIAE primary -5 and mABHD4 FP 2.
`Clc1ccc(-c2nc3cnccn3c2Nc2ccc3c(c2)OCO3)cc1` gave TCR-CD3 inh 2, PRMT1 inh 11, rCAG RNA binder 3, SIAE primary 15, HTRA1 inh 16 and mABHD4 FP 14.
